Columns and labels:
OVCAR-3 = experiment: Growth inhibition of human OVCAR-3 cells at 10 uM after 96 hrs by MTT assay; assay type: functional; design: scale not given: the % may be the effect or the level left
MDA-MB-231 = experiment: Growth inhibition of human MDA-MB-231 cells at 10 uM after 96 hrs by MTT assay; assay type: functional; design: scale not given: the % may be the effect or the level left
MDA-MB-435 = experiment: Growth inhibition of human MDA-MB-435 cells at 10 uM after 96 hrs by MTT assay; assay type: functional; design: scale not given: the % may be the effect or the level left
SK-MEL-5 = experiment: Growth inhibition of human SK-MEL-5 cells at 10 uM after 96 hrs by MTT assay; assay type: functional; design: scale not given: the % may be the effect or the level left
786-0 = experiment: Growth inhibition of human 786-0 cells at 10 uM after 96 hrs by MTT assay; assay type: functional; design: scale not given: the % may be the effect or the level left
MCF7 = experiment: Growth inhibition of human MCF7 cells at 10 uM after 96 hrs by MTT assay; assay type: functional; design: scale not given: the % may be the effect or the level left
HOP-92 = experiment: Growth inhibition of human HOP92 cells at 10 uM after 96 hrs by MTT assay; assay type: functional; design: scale not given: the % may be the effect or the level left
OVCAR-5 = experiment: Growth inhibition of human OVCAR5 cells at 10 uM after 96 hrs by MTT assay; assay type: functional; design: scale not given: the % may be the effect or the level left
SK-OV-3 = experiment: Growth inhibition of human SKOV3 cells at 10 uM after 96 hrs by MTT assay; assay type: functional; design: scale not given: the % may be the effect or the level left
MOLT-4 = experiment: Growth inhibition of human MOLT4 cells at 10 uM after 96 hrs by MTT assay; assay type: functional; design: scale not given: the % may be the effect or the level left
T47D = experiment: Growth inhibition of human T47D cells at 10 uM after 96 hrs by MTT assay; assay type: functional; design: scale not given: the % may be the effect or the level left
M14 = experiment: Growth inhibition of human M14 cells at 10 uM after 96 hrs by MTT assay; assay type: functional; design: scale not given: the % may be the effect or the level left
KM12 = experiment: Growth inhibition of human KM12 cells at 10 uM after 96 hrs by MTT assay; assay type: functional; design: scale not given: the % may be the effect or the level left
HL-60(TB) = experiment: Growth inhibition of human HL-60(TB) cells at 10 uM after 96 hrs by MTT assay; assay type: functional; design: scale not given: the % may be the effect or the level left
EKVX = experiment: Growth inhibition of human EKVX cells at 10 uM after 96 hrs by MTT assay; assay type: functional; design: scale not given: the % may be the effect or the level left
LOX IMVI = experiment: Growth inhibition of human LOXIMVI cells at 10 uM after 96 hrs by MTT assay; assay type: functional; design: scale not given: the % may be the effect or the level left
NCI-H322M = experiment: Growth inhibition of human NCI-H322M cells at 10 uM after 96 hrs by MTT assay; assay type: functional; design: scale not given: the % may be the effect or the level left
SK-MEL-2 = experiment: Growth inhibition of human SK-MEL-2 cells at 10 uM after 96 hrs by MTT assay; assay type: functional; design: scale not given: the % may be the effect or the level left
K562 = experiment: Growth inhibition of human K562 cells at 10 uM after 96 hrs by MTT assay; assay type: functional; design: scale not given: the % may be the effect or the level left
Malme-3M = experiment: Growth inhibition of human MALME-3M cells at 10 uM after 96 hrs by MTT assay; assay type: functional; design: scale not given: the % may be the effect or the level left
NCI-H23 = experiment: Growth inhibition of human NCI-H23 cells at 10 uM after 96 hrs by MTT assay; assay type: functional; design: scale not given: the % may be the effect or the level left
OVCAR-4 = experiment: Growth inhibition of human OVCAR4 cells at 10 uM after 96 hrs by MTT assay; assay type: functional; design: scale not given: the % may be the effect or the level left
SNB-75 = experiment: Growth inhibition of human SNB75 cells at 10 uM after 96 hrs by MTT assay; assay type: functional; design: scale not given: the % may be the effect or the level left
NCI-H226 = experiment: Growth inhibition of human NCI-H226 cells at 10 uM after 96 hrs by MTT assay; assay type: functional; design: scale not given: the % may be the effect or the level left
A498 = experiment: Growth inhibition of human A498 cells at 10 uM after 96 hrs by MTT assay; assay type: functional; design: scale not given: the % may be the effect or the level left
CCRF-CEM = experiment: Growth inhibition of human CCRF-CEM cells at 10 uM after 96 hrs by MTT assay; assay type: functional; design: scale not given: the % may be the effect or the level left
A549 = experiment: Growth inhibition of human A549 cells at 10 uM after 96 hrs by MTT assay; assay type: functional; design: scale not given: the % may be the effect or the level left
PC-3 = experiment: Growth inhibition of human PC3 cells at 10 uM after 96 hrs by MTT assay; assay type: functional; design: scale not given: the % may be the effect or the level left
IGROV-1 = experiment: Growth inhibition of human IGROV1 cells at 10 uM after 96 hrs by MTT assay; assay type: functional; design: scale not given: the % may be the effect or the level left
SK-MEL-28 = experiment: Growth inhibition of human SK-MEL-28 cells at 10 uM after 96 hrs by MTT assay; assay type: functional; design: scale not given: the % may be the effect or the level left
SNB-19 = experiment: Growth inhibition of human SNB19 cells at 10 uM after 96 hrs by MTT assay; assay type: functional; design: scale not given: the % may be the effect or the level left
SN12C = experiment: Growth inhibition of human SN12C cells at 10 uM after 96 hrs by MTT assay; assay type: functional; design: scale not given: the % may be the effect or the level left
OVCAR-8 = experiment: Growth inhibition of human OVCAR8 cells at 10 uM after 96 hrs by MTT assay; assay type: functional; design: scale not given: the % may be the effect or the level left
SW-620 = experiment: Growth inhibition of human SW620 cells at 10 uM after 96 hrs by MTT assay; assay type: functional; design: scale not given: the % may be the effect or the level left
[1] = Growth inhibition of human Hs 578T cells at 10 uM after 96 hrs by MTT assay; assay type: functional; design: scale not given: the % may be the effect or the level left
UACC-62 = experiment: Growth inhibition of human UACC62 cells at 10 uM after 96 hrs by MTT assay; assay type: functional; design: scale not given: the % may be the effect or the level left
BT-549 = experiment: Growth inhibition of human BT549 cells at 10 uM after 96 hrs by MTT assay; assay type: functional; design: scale not given: the % may be the effect or the level left
NCI-H460 = experiment: Growth inhibition of human NCI-H460 cells at 10 uM after 96 hrs by MTT assay; assay type: functional; design: scale not given: the % may be the effect or the level left
HCC 2998 = experiment: Growth inhibition of human HCC2998 cells at 10 uM after 96 hrs by MTT assay; assay type: functional; design: scale not given: the % may be the effect or the level left
[2] = Antitumor activity against human KB3 cells after 96 hrs by MTT assay; assay type: functional, cell-based; details: KB3, 96 h
Outline: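 Human KB-3 carcinoma cells exposed to increasing compound concentrations; viability read by MTT colorimetric assay after 96 h. Values are means of triplicate assays, expressed relative to untreated controls.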

UACC-257 = experiment: Growth inhibition of human UACC257 cells at 10 uM after 96 hrs by MTT assay; assay type: functional; design: scale not given: the % may be the effect or the level left
TK-10 = experiment: Growth inhibition of human TK10 cells at 10 uM after 96 hrs by MTT assay; assay type: functional; design: scale not given: the % may be the effect or the level left
HOP-62 = experiment: Growth inhibition of human HOP62 cells at 10 uM after 96 hrs by MTT assay; assay type: functional; design: scale not given: the % may be the effect or the level left
DU-145 = experiment: Growth inhibition of human DU145 cells at 10 uM after 96 hrs by MTT assay; assay type: functional; design: scale not given: the % may be the effect or the level left
MDA-MB-468 = experiment: Growth inhibition of human MDA-MB-468 cells at 10 uM after 96 hrs by MTT assay; assay type: functional; design: scale not given: the % may be the effect or the level left
UO-31 = experiment: Growth inhibition of human UO31 cells at 10 uM after 96 hrs by MTT assay; assay type: functional; design: scale not given: the % may be the effect or the level left
NCI-H522 = experiment: Growth inhibition of human NCI-H522 cells at 10 uM after 96 hrs by MTT assay; assay type: functional; design: scale not given: the % may be the effect or the level left
SR = experiment: Growth inhibition of human SR cells at 10 uM after 96 hrs by MTT assay; assay type: functional; design: scale not given: the % may be the effect or the level left
HCT-15 = experiment: Growth inhibition of human HCT15 cells at 10 uM after 96 hrs by MTT assay; assay type: functional; design: scale not given: the % may be the effect or the level left
HCT-116 = experiment: Growth inhibition of human HCT116 cells at 10 uM after 96 hrs by MTT assay; assay type: functional; design: scale not given: the % may be the effect or the level left
RXF 393 = experiment: Growth inhibition of human RXF393 cells at 10 uM after 96 hrs by MTT assay; assay type: functional; design: scale not given: the % may be the effect or the level left
ACHN = experiment: Growth inhibition of human ACHN cells at 10 uM after 96 hrs by MTT assay; assay type: functional; design: scale not given: the % may be the effect or the level left
[3] = Growth inhibition of human RPMI8266 cells at 10 uM after 96 hrs by MTT assay; assay type: functional; design: scale not given: the % may be the effect or the level left
HT-29 = experiment: Growth inhibition of human HT-29 cells at 10 uM after 96 hrs by MTT assay; assay type: functional; design: scale not given: the % may be the effect or the level left
COLO 205 = experiment: Growth inhibition of human COLO205 cells at 10 uM after 96 hrs by MTT assay; assay type: functional; design: scale not given: the % may be the effect or the level left
NCI/ADR-RES = experiment: Growth inhibition of human NCI/ADR-RES cells at 10 uM after 96 hrs by MTT assay; assay type: functional; design: scale not given: the % may be the effect or the level left
SF-268 = experiment: Growth inhibition of human SF268 cells at 10 uM after 96 hrs by MTT assay; assay type: functional; design: scale not given: the % may be the effect or the level left
SF-539 = experiment: Growth inhibition of human SF539 cells at 10 uM after 96 hrs by MTT assay; assay type: functional; design: scale not given: the % may be the effect or the level left
U-251 = experiment: Growth inhibition of human U251 cells at 10 uM after 96 hrs by MTT assay; assay type: functional; design: scale not given: the % may be the effect or the level left

In the case of `C=C(C)[C@H]1CC=C(C)[C@@]2(O)[C@@H]1[C@H](c1ccc(Cl)cc1Cl)O[C@@H]2C(=O)OCC`, the Activity (OVCAR-3) is reported as 112.11%, the Activity (MDA-MB-231) is reported as 101.68% and the Activity (MDA-MB-435) is reported as 107.24%. The Activity (SK-MEL-5) was 102.55%, the Activity (786-0) was 87.09% and the Activity (MCF7) was 104.98%. The Activity (HOP-92) was 94.71%, the Activity (OVCAR-5) was 103.98% and the Activity (SK-OV-3) was 98.68%. It also gave an Activity (MOLT-4) of 98.02%, an Activity (T47D) of 94.32% and an Activity (M14) of 104.29%. It also gave an Activity (KM12) of 99.49%, an Activity (HL-60(TB)) of 100.94% and an Activity (EKVX) of 104.39%. The Activity (LOX IMVI) was 98%, the Activity (NCI-H322M) was 113.73% and the Activity (SK-MEL-2) was 106.54%. For the same compound, the Activity (K562) was 79.96%, the Activity (Malme-3M) was 117.74% and the Activity (NCI-H23) was 97.89%. For the same compound, the Activity (OVCAR-4) was 93.31%, the Activity (SNB-75) was 82.61% and the Activity (NCI-H226) was 97.47%. The Activity (A498) was 102.47%, the Activity (CCRF-CEM) was 98.31% and the Activity (A549) was 90.16%. It also gave an Activity (PC-3) of 99.33%, an Activity (IGROV-1) of 82.34% and an Activity (SK-MEL-28) of 113.23%. For the same compound, the Activity (SNB-19) was 87.9%, the Activity (SN12C) was 98.08% and the Activity (OVCAR-8) was 94.44%. For the same compound, the Activity (SW-620) was 97.1%, the Activity [1] was 100.26% and the Activity (UACC-62) was 84.48%. For the same compound, the Activity (BT-549) was 139.44%, the Activity (NCI-H460) was 108.8% and the Activity (HCC 2998) was 108.86%. For the same compound, the IC50 [2] was 3000 nM, the Activity (UACC-257) was 94.54% and the Activity (TK-10) was 119.56%. For the same compound, the Activity (HOP-62) was 92.21%, the Activity (DU-145) was 110.29% and the Activity (MDA-MB-468) was 94.32%. It also gave an Activity (UO-31) of 90.72%, an Activity (NCI-H522) of 82.73% and an Activity (SR) of 82.5%. The Activity (HCT-15) was 108.1%, the Activity (HCT-116) was 84.08% and the Activity (RXF 393) was 95.61%. For the same compound, the Activity (ACHN) was 109.85%, the Activity [3] was 106.77% and the Activity (HT-29) was 93.83%. It also gave an Activity (COLO 205) of 122.22%, an Activity (NCI/ADR-RES) of 101.67% and an Activity (SF-268) of 100.46%. It also gave an Activity (SF-539) of 100.6% and an Activity (U-251) of 103.59%.
